What was measured:
[1] = test system: Plasmodium falciparum; experiment: Antimalarial activity against Plasmodium falciparum NF54 assessed as inhibition of parasite growth incubated for 48 hrs by [3H]hypoxanthine incorporation assay based liquid scintillation counting method; format: functional, organism-based
In short: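 ³H-hypoxanthine incorporation against erythrocytic P. falciparum NF54 (drug-sensitive). Culture in hypoxanthine-free RPMI 1640 with HEPES, NaHCO3, neomycin and Albumax, on human A+ red cells at 2.5% hematocrit, 0.3% parasitemia. Eleven 3-fold dilutions spanning 100 to 0.002 µg/mL. 37 °C in 4% CO2/3% O2/93% N2. Label (0.5 µCi) added after 48 h, then a further 24 h. Scintillation counting. IC50 from 4-parameter logistic fit, average of two independent determinations.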

[2] = test system: L6; experiment: Cytotoxicity against rat L6 cells assessed as reduction in cell viability incubated for 70 hrs by resazurin dye based fluorescence assay; settings: L6, 70 h
In short: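 L6 rat skeletal myoblasts seeded at 4000 cells/well in RPMI 1640 with 1% L-glutamine and 10% FBS. Eleven 3-fold drug dilutions (100 to 0.002 µg/mL) added 24 h after seeding, then 70 h incubation. Resazurin added for 2 h. Fluorescence read at ex 536/em 588 nm. IC50 from 4-parameter logistic fit, average of two independent determinations.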

[3] = Selectivity index, ratio of IC50 for cytotoxicity against rat L6 cells to IC50 for antimalarial activity against Plasmodium falciparum NF54; format: toxicity, cell-based; settings: read-out: Ratio IC50
In short: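 SI calculated as L6 cytotoxicity IC50 divided by P. falciparum NF54 IC50, both measured in parallel in vitro assays.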

[4] = test system: Plasmodium berghei; experiment: Antimalarial activity against Plasmodium berghei NK65 infected in ICR mouse assessed as reduction in parasitemia at 59 mg/kg, po qd for 4 days by Diff-Quik staining based microscopic method (reference value: 0%); format: functional; settings: 96 h, time 4 day
[5] = test system: Plasmodium berghei; experiment: Antimalarial activity against Plasmodium berghei NK65 infected in ICR mouse assessed as animal mean survival days at 59 mg/kg, po qd for 4 days (reference value: 6.2 day); format: functional; settings: time 4 day
[6] = test system: Plasmodium berghei; experiment: Antimalarial activity against Plasmodium berghei NK65 infected in ICR mouse assessed as reduction in parasitemia at 58.4 mg/kg, po qd for 4 days by Diff-Quik staining based microscopic method (reference value: 0%); format: functional; settings: 96 h, time 4 day
[7] = test system: Plasmodium berghei; experiment: Antimalarial activity against Plasmodium berghei NK65 infected in ICR mouse assessed as animal mean survival days at 58.4 mg/kg, po qd for 4 days (reference value: 6.2 day); format: functional; settings: time 4 day
[8] = test system: Plasmodium berghei; experiment: Antimalarial activity against Plasmodium berghei NK65 infected in ICR mouse assessed as reduction in parasitemia at 58.2 mg/kg, po qd for 4 days by Diff-Quik staining based microscopic method (reference value: 0%); format: functional; settings: 96 h, time 4 day
[9] = test system: Plasmodium berghei; experiment: Antimalarial activity against Plasmodium berghei NK65 infected in ICR mouse assessed as animal mean survival days at 58.2 mg/kg, po qd for 4 days (reference value: 6.2 +/-0.5 day); format: functional; settings: time 4 day
[10] = test system: Plasmodium berghei; experiment: Antimalarial activity against Plasmodium berghei NK65 infected in ICR mouse assessed as parasitemia at 50 mg/kg, po qd for 4 days by Diff-Quik staining based microscopic method (reference value: 28.4 +/- 10.2%); format: functional; settings: time 4 day
[11] = test system: Plasmodium berghei; experiment: Antimalarial activity against Plasmodium berghei NK65 infected in ICR mouse assessed as reduction in parasitemia at 50 mg/kg, po qd for 4 days by Diff-Quik staining based microscopic method (reference value: 0%); format: functional; settings: 96 h, time 4 day
[12] = test system: Plasmodium berghei; experiment: Antimalarial activity against Plasmodium berghei NK65 infected in ICR mouse assessed as animal mean survival days at 50 mg/kg, po qd for 4 days (reference value: 6.2 +/- 0.5 day); format: functional; settings: time 4 day
[13] = test system: Plasmodium berghei; experiment: Antimalarial activity against Plasmodium berghei NK65 infected in ICR mouse assessed as reduction in parasitemia at 57 mg/kg, po qd for 4 days by Diff-Quik staining based microscopic method (reference value: 0%); format: functional; settings: 96 h, time 4 day
[14] = test system: Plasmodium berghei; experiment: Antimalarial activity against Plasmodium berghei NK65 infected in ICR mouse assessed as animal mean survival days at 57 mg/kg, po qd for 4 days (reference value: 6.2 day); format: functional; settings: time 4 day

## CCNc1nc(Nc2cccnc2)nc2cc(OC)c(OC)cc12
[1]
  IC50: 6.14 nM
[2]
  IC50: 112000 nM
[3]
  selectivity ratio: 18200

## COc1cc2nc(N3CCCC3)nc(NC(C)CCc3ccccc3)c2cc1OC (stereo not given)
[1]
  IC50: 7.3 nM
[2]
  IC50: 4480 nM
[3]
  selectivity ratio: 613

## CCCCNc1nc(Nc2ccncc2)nc2cc(OC)c(OC)cc12
[1]
  IC50: 5.67 nM
[2]
  IC50: 105000 nM

## CCCCNc1nc(Nc2cccnc2)nc2cc(OC)c(OC)cc12
[1]
  IC50: 25.4 nM
[2]
  IC50: 150000 nM
[3]
  selectivity ratio: 5900

## COc1cc2nc(N3CCCC3)nc(NCc3cccnc3)c2cc1OC.Cl
[4]
  inhibition in vivo at 59 mg/kg: 80.3%
[5]
  MSD: 8 days

## CCNc1nc(Nc2ccncc2)nc2cc(OC)c(OC)cc12.Cl
[6]
  inhibition in vivo at 58.4 mg/kg: 1%
[7]
  MSD: 7 days

## CCNc1nc(NCCc2ccccc2)nc2cc(OC)c(OC)cc12
[1]
  IC50: 17 nM
[2]
  IC50: 1680 nM
[3]
  selectivity ratio: 99

## CCCCCCCCNc1nc(N2CCCC2)nc2cc(OC)c(OC)cc12
[1]
  IC50: 1.4 nM
[2]
  IC50: 1480 nM
[3]
  selectivity ratio: 1060

## COc1cc2nc(Nc3ccncc3)nc(NC(C)C)c2cc1OC.Cl.Cl
[8]
  inhibition in vivo at 58.2 mg/kg: 39.5%
[9]
  MSD: 8.3 days

## COc1cc2nc(N3CCC(C(N)=O)CC3)nc(NCc3ccccc3)c2cc1OC
[1]
  IC50: 180 nM
[2]
  IC50: 4980 nM
[3]
  selectivity ratio: 27.7

## COc1cc2nc(Nc3ccncc3)nc(Nc3ccccc3C)c2cc1OC
[1]
  IC50: 49 nM
[2]
  IC50: 213000 nM
[3]
  selectivity ratio: 4350

## CCCCCCCCNc1nc(Nc2ccncc2)nc2cc(OC)c(OC)cc12.Cl
[6]
  inhibition in vivo at 58.4 mg/kg: 54.8%
[7]
  MSD: 7.3 days

## CCCCNc1ncnc2cc(OC)c(OC)cc12
[1]
  IC50: 4710 nM
[2]
  IC50: 73600 nM
[3]
  selectivity ratio: 15.6

## CCCCNc1nc(N2CCCC2)nc2cc(OC)c(OC)cc12
[1]
  IC50: 1.8 nM
[2]
  IC50: 61800 nM
[10]
  Activity: 10.8%
[11]
  inhibition in vivo at 50 mg/kg: 60%
[12]
  MSD: 6.6 days

## CCCCCCCCNc1nc(N2CCCC2)nc2cc(OC)c(OC)cc12.Cl
[13]
  inhibition in vivo at 57 mg/kg: 48.8%
[14]
  MSD: 6.7 days

## COc1cc2nc(Nc3ccncc3)nc(NC(C)C)c2cc1OC
[1]
  IC50: 2.9 nM
[2]
  IC50: 81400 nM
[3]
  selectivity ratio: 28000

## CCCCNc1nc(NCc2ccncc2)nc2cc(OC)c(OC)cc12
[1]
  IC50: 8.16 nM
[2]
  IC50: 11000 nM
[3]
  selectivity ratio: 1360

## CCC(CC)Nc1nc(Nc2ccncc2)nc2cc(OC)c(OC)cc12
[1]
  IC50: 51.8 nM
[2]
  IC50: 110000 nM
[3]
  selectivity ratio: 2130

## COc1cc2nc(N3CCCC3)nc(NCc3cccnc3)c2cc1OC
[1]
  IC50: 13.6 nM
[2]
  IC50: 27300 nM
[3]
  selectivity ratio: 2000

## COc1cc2nc(Nc3ccncc3)nc(Nc3ccccc3C(F)(F)F)c2cc1OC
[1]
  IC50: 22.6 nM
[2]
  IC50: 138000 nM
[3]
  selectivity ratio: 6100

## COc1cc2nc(N3CCCC3)nc(N)c2cc1OC
[1]
  IC50: 1660 nM
[2]
  IC50: 28200 nM
[3]
  selectivity ratio: 17

## COc1cc2nc(N3CCCC3)nc(NC(C)C)c2cc1OC
[2]
  IC50: 12500 nM
[3]
  selectivity ratio: 3430

## CCCCCCCCNc1nc(Nc2ccncc2)nc2cc(OC)c(OC)cc12
[1]
  IC50: 7.3 nM
[2]
  IC50: 1760 nM
[3]
  selectivity ratio: 241

## CCNc1nc(Cl)nc2cc(OC)c(OC)cc12
[1]
  IC50: 15800 nM
[2]
  IC50: 52600 nM
[3]
  selectivity ratio: 3.33

## CCCCNc1nc(NCCCC)c2ccccc2n1
[1]
  IC50: 121 nM
[2]
  IC50: 3010 nM
[3]
  selectivity ratio: 25.6
